NCF1 inh – p47phox/p22phox peptide binding inhibitors, primary screen, biochemical, uHTS, NADPH oxidase regulatory subunit; Neutrophil cytosol factor 1 (Homo sapiens), P14598; fluorescence polarization, 2 h; inhibition, % at 24.7 µM; 0.53% of 220,000 active;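 active means inhibition above about 30%, limit read from the data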;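 further: 0% = p47phox with labelled peptide and 100% = labelled peptide alone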
Dynein cargo inh – inhibitors of GR-EGFP nuclear translocation, primary screen, dynein cargo transport inhibitor project, imaging, high-content, 3617.4 mouse cells. test concentration mostly 20 µM; stimulated with dexamethasone, 1 µM; stronger effect = lower value. z-score, hits read low. 0.47% of 220,000 active. AID 1381, 2008;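 active means plate z-score of nuclear minus cytoplasmic receptor signal below a set negative limit, without overly bright fluorescence or cell loss, cut at about -3.5 in these data, passing the limit was not always enough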;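 further: z-score of nuclear minus cytoplasmic ring GR-EGFP intensity difference per well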
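Buffer or medium – tet-free medium with charcoal-stripped serum · Signal – automated 10x imaging of fixed Hoechst-stained cells · Also added – dexamethasone agonist, 1.0 µM final, for 30 min · Incubation – induction 48 h, compound 1 h, agonist 30 min · Read-out – GR-EGFP nuclear translocation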
pCIP destab – p/CIP-EGFP fusion destabilizers, primary screen, fluorescence, F442A cells. 16 h. decrease of EGFP signal, % at 10 µM. 0.01% of 290,000 active. AID 1984, 2009;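 active means EGFP signal decrease of at least 30% at 10 µM or well 3 SD below plate mean, unless failing retest; inactive means the rest, including hits failing retest or dose response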
RAM network inh – inhibitors of the yeast RAM network, primary screen, dse1pr::URA3 reporter, 5-FOA selection. S. cerevisiae dse1pr::URA3 reporter, 5-FOA growth OD615, 2 d; analog-sensitive cbk1-as2 kinase mutant strain. inhibition, % at 50 µM. 1.8% of 190,000 active;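 active means inhibition above a set limit, 3 SD over mean compound inhibition, cut at about 8.4% in these data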;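 further: 0% = DMSO-only wells with no growth and 100% = 10 µM 1-NA-PP1 full growth; inhibition rescues growth on 5-FOA so higher OD means more RAM inhibition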
RAM 5-FOA – 5-FOA growth of efflux-deficient control yeast, dose response, counter-screen for RAM network inhibitor project, S. cerevisiae, OD615 | 1,200 tested, under 10 active | shares compounds with RAM network inh | S. cerevisiae efflux-deficient reporter strain, 5-FOA growth OD615, 2 days | max inhibition, %; call rule not given here;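 further: plate controls were vehicle for no effect and reference inhibitor for full effect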
Starred values were filed as active, the others as inactive; · = no result shown. A selection: hits, their analogues and other compounds. The true share with any hit is near 1.9%.

SMILES	NCF1 inh	Dynein cargo inh	pCIP destab	RAM network inh	RAM 5-FOA
CCc1cc2c(Sc3nc4ccccc4s3)ncnc2s1	-23	0.093	0	13*	2
Cc1ccc(NC(=O)CSc2nnc(-c3cccs3)n2Cc2ccco2)cc1	-9	-0.52	5	12*	1
CC1=C(C#N)C(=O)NC(=O)/C1=C/c1ccc(-c2ccc(S(N)(=O)=O)cc2)o1	-9	3	-18	1	·
O=C(COC(=O)CCCN1C(=O)c2cccc3cccc(c23)C1=O)Nc1cccc(C(F)(F)F)c1	-15	-0.098	-12	12*	3
O=C(CCCn1c(SCC(=O)NCC2CCCO2)nc2ccccc2c1=O)NCc1ccccc1 (stereo not drawn)	-10	-0.96	-2	4	·
Cc1ccc(CSCCNC(=O)c2ccc(N(C)S(=O)(=O)c3ccccc3)cc2)cc1	-9	1.1	0	18*	4
COc1ccc(C(C)=O)cc1CSc1nc2ccccc2c(=O)n1-c1ccccc1	27	0.88	-6	2	·
Cc1ccc(SCCNC(=S)Nc2ccc(C)c(C)c2)cc1	-22	-0.58	-2	13*	3
COC(=O)c1cc2c(ccn2-c2ccc(F)cc2)n1Cc1ccc(OC)cc1	-5	0.48	-5	15*	4
CCOC(=O)CSc1nc2ccccc2c(=O)n1C1CCCC1	-12	-0.071	-3	13*	2
Cn1c2ccccc2c2nnc(SCC(=O)Nc3ccccc3F)nc21	·	·	-3	·	·
COc1ccc(NC(=O)/C=C/c2ccccc2)cn1	-6	-0.97	-5	-1	·
COc1cccc(OC)c1C(=O)Nc1cccc(NC(=O)c2cccs2)c1	·	·	-14	·	·
CC(C)C[C@H](NC(=O)c1[nH]cnc1C(=O)N[C@H](C)c1ccccc1)C(=O)OCc1ccccc1	·	-0.63	-15	12*	4
O=C(CCC(=O)OCC(=O)c1ccc(Cl)cc1Cl)Nc1cccc2cccnc12	-24	0.073	-7	4	·
CC(C)Cn1c(N)c(C(=O)COC(=O)[C@@H]2CCCN2C(=O)c2cccs2)c(=O)n(C)c1=O	-1	-1	-4	0	·
CCOC(=O)c1ccc(NC(=O)COC(=O)c2cccc(Oc3ccccc3)c2)cc1	-15	0.28	1	12*	3
CCOc1cc(N2CCOCC2)c(OCC)cc1NC(=O)CCS(=O)(=O)c1ccc(Cl)cc1	-10	0.24	-5	3	·
CCCCCCCCC(=O)NNC(=O)c1c(O)c2ccccc2n(CC)c1=O	-6	-0.1	5	13*	1
O=[N+]([O-])c1ccc(N=Cc2ccc(Br)c([N+](=O)[O-])c2)cc1	2	-0.78	4	-1	·
O=C(Nc1ccc([N+](=O)[O-])cc1)C1CC1(c1ccccc1)c1ccccc1 (stereo not drawn)	-12	1.8	-2	3	·
CCOC(=O)C1(Cc2cccc(Cl)c2)CCCN(C(=O)c2cnn(CC)c2)C1 (stereo not drawn)	·	·	1	·	·
COc1ccc(C(=O)/C=C/c2ccc(O)cc2)c(O)c1CC=C(C)C	-33	0.17	-1	24*	2
CCOC(=O)c1cccc(-n2c(C)nc3ccccc3c2=O)c1	3	0.6	-10	0	·
CC1=CC(C)(C)N(S(=O)(=O)c2ccc(F)cc2)c2ccc(C)cc21	-2	-0.32	4	6	·
SMILES	NCF1 inh	Dynein cargo inh	pCIP destab	RAM network inh	RAM 5-FOA
CC1CC(C)CN(CCCNC(=O)COc2cc(=O)n(C)c3ccccc23)C1 (stereo not drawn)	-5	-0.74	-8	3	·
Cc1cc(C)cc(NC(=S)NCCSc2ccc(Cl)cc2)c1	-6	-1	-8	13*	7
COc1cccc(NC(=O)CSc2nc(O)c(C)c(=O)n2-c2ccc(C)cc2)c1	·	·	-3	·	·
COC(=O)Cc1ccc(NC(=S)NCCSc2ccc(Cl)cc2)cc1	-8	-0.69	-1	·	·
CCCC[C@@H]1C[C@H]1[C@@H](NC(=O)c1ccccc1)c1ccccc1C(F)(F)F	3	1	-4	22*	3
CC1C/C(=C/c2cccn2C)C(=O)/C(=C/c2cccn2C)C1 (stereo not drawn)	-174	-0.69	5	1	·
Cc1cccc(N(C)C(=S)Oc2ccc3ccccc3c2)c1	-3	0.6	0	12*	3
COc1ccc(Nc2nc3c(C)cccc3cc2C#N)c(OC)c1	-5	2.9	-1	12*	5
NNc1nc(-c2ccccc2Cl)nc2sc3c(c12)CCCC3	-10	-0.3	-4	3	·
COC(=O)CCSCC(=O)N1N=C(c2ccc(Br)cc2)CC1c1cccc(OC)c1OC (stereo not drawn)	-4	0.52	-1	13*	2
O=C(Cc1ccc(Cl)cc1Cl)NCc1cccnc1	·	·	-15	·	·
Cc1cnc(C(=O)NC2CC(C)(C)Cc3c2cnn3-c2cccc(F)c2)cn1 (stereo not drawn)	·	·	6	·	·
O=C(O)CCCN1C(=O)/C(=C/c2cn(-c3ccccc3)nc2-c2cccs2)SC1=S	-79	0.51	16	12*	3
CN(Cc1cc(-c2ccccc2)on1)C(=O)c1cc(COc2c(F)cccc2F)on1	2	0.57	7	21*	2
COc1ccc(S(=O)(=O)N2CCN(c3ccccc3OC)CC2)cc1C(=O)N1CCCCC1	·	·	-14	·	·
COc1cc(C(=O)c2ccccc2)c(OC)cc1C(=O)Nc1ccc(O)cc1	0	-0.58	-21	4	·
CCOC(=O)N1CCC(N(CCN(C)C)C(=S)Nc2cccc(SC)c2)CC1	1	1	-1	33*	1
COc1cc(/C(C)=N/N2CCN(c3ccccc3OC)CC2)ccc1O	·	·	-1	·	·
CSc1ccccc1-c1nnc(-c2ccc(C)cc2)o1	-21	-0.46	-3	14*	1
CCOC(=O)c1cc(C#N)c(Oc2ccccc2)nc1-c1ccccc1	1	-0.14	-1	12*	6
CO/N=C/C(=N\Nc1ccc(OC)cc1)C(=O)c1ccc(OC)cc1	-10	-0.5	-1	12*	2
C=CCn1c(SCc2cc(=O)n3ccsc3n2)nc2cc(Cl)ccc2c1=O	-3	0.49	-8	3	·
Cc1ccc(-n2ncc3c(=O)[nH]c(SCC(=O)N4CCCc5ccccc54)nc32)cc1	4	-0.69	-6	12*	3
COc1ccc2c(c1)C(C)CC(C)(C)N2C(=O)CSc1nc2ccccc2s1 (stereo not drawn)	4	1.4	2	13*	4
O=C(C1=C[C@H](c2csc3ccccc23)C[C@H](OCc2ccc(CO)cc2)O1)N1CCOCC1	-7	-0.64	-3	14*	1
CC(C)C[C@@H](CN(C)N=O)N(C[C@H](Cc1ccccc1)N(CCc1ccccc1)N=O)N=O	-8	-0.22	-13	20*	6
O=C1N/C(=C/c2ccc(N3CCCC3)cc2)C(=O)N1c1ccccc1	4	1.5	0	4	·
